Measured values from paper PMC10454840 (Drug Design, Development and Therapy, 2023).

Columns and labels:
E. granulosus s.s. PSCs = assay: In vitro drug treatment of PSCs, viability by 1% eosin staining; assay type: cell-based, Echinococcus granulosus sensu stricto; conditions: Echinococcus granulosus, 48 h, read-out: viability of PSCs
How it was run: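 Protoscoleces came from sheep cysts. They were washed in PBS, digested with 1% pepsin for 30 min and cultured in RPMI 1640 with 10% FBS and penicillin/streptomycin at 37 °C, 5% CO2 for 3 days, with viability above 98%. Wells held 200 PSCs. Compounds came from 20 mM DMSO stocks, at 40 μM final for screening, then 40–240 μM. The control was 1% DMSO. After 48 h, 1% eosin marked dead PSCs red. Three independent experiments, mean ± S.D.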

[1] = test system: cysts from E. granulosus s.s.-infected mice; assay: TEM observation of cysts from treated infected mice; assay type: in vivo, Kunming mice; conditions: 50 mg/kg, oral, 28 days
How it was run: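 Female Kunming mice, 8 weeks old, were infected intraperitoneally with 50 in vitro-derived microcysts. Infection was confirmed by B-mode ultrasound at 6 months, and mice were randomised into groups of 6. Test compound was given in 0.5% CMC-Na by daily oral gavage (0.1 mL/10 g) for 28 days against a vehicle control. Peritoneal cysts were isolated, and randomly selected cysts were examined by TEM.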

[2] = test system: E. granulosus s.s.-infected mice; assay: Drug treatment of E. granulosus s.s.-infected mice, cyst weight; assay type: in vivo, Kunming mice; conditions: 50 mg/kg/day oral, 28 days
[3] = Acute toxicity study in mice; conditions: both, Kunming, mouse, in vivo, po, single oral dose
PC12 cells [4] = assay: Hoechst 33342 staining assay of PC12 cell apoptosis; assay type: cell-based; conditions: 200 μM, 48 h
How it was run: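 PC12 cells seeded at 1×10^5/well in 6-well plates and grown at 37 °C, 5% CO2 to 70–80% confluence. Test compound at 200 μM for 48 h, with a DMSO control group. Medium removed, Hoechst staining solution added for 30 min at 37 °C, cells washed three times with PBS, and nuclear morphology viewed by inverted fluorescence microscopy.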

PC12 cells [5] = assay: MTT cytotoxicity assay in PC12 cells; assay type: cell-based; conditions: 200 μM, 48 h
How it was run: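 PC12 cells in log phase were grown in RPMI 1640 with 10% horse serum, 5% FBS and penicillin/streptomycin, then seeded at 1×10^4 per well and settled for 12 h at 37 °C, 5% CO2. Compounds were added at 6.25–200 μM final, in triplicate, with a DMSO control, for 48 h. Serum-free medium plus MTT followed for 4 h, then formazan lysate and absorbance at 570 nm. Inhibition = [1−(ODtreated−ODblank)/(ODcontrol−ODblank)]×100%.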

CCCSc1ccc2nc(NC(=O)OC)[nH]c2c1 [ABZ, Albendazole]
viability at 40 µM (E. granulosus s.s. PSCs): 94.8 ± 5% | cyst ultrastructure (TEM) [1]: fewer microtriches and an unclear germinal layer structure but clear nuclei

COc1ccc2c(c1)[nH]c1c(C)nccc12 [HM, 7-methoxy-1-methyl-9H-pyrido[3,4-b] indole]
cyst weight [2]: 6.53 ± 1.56 g | viability at 40 µM (E. granulosus s.s. PSCs): 94.7 ± 4.52% | cyst ultrastructure (TEM) [1]: fewer microtriches and an unclear germinal layer structure but clear nuclei | LD50 at 14 days [3]: 447 mg/kg | PC12 cell nuclei / morphology (apoptosis) (PC12 cells [4]): reduced number of cells with varying morphological sizes and significantly denser granules or bright blue fluorescence | PC12 cell viability inhibition (PC12 cells [5]): 87.02 ± 5.65%
